One test relates to cyclin A. The experiment in a line: GST pull down, cyclin A in isolation. In kind it is binding, human. The conditions noted are these: HEPES pH 7.5; 1 h, 4°C; SDS-PAGE; two experiments; Figure 1C. The method, boiled down: (§1)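 Bacterially expressed proteins: CDK2 (1–298) as a GST fusion, cyclin A (1–432 or 173–432) as a 6XHis fusion. […] Incubated 1 h at 4 °C with mild agitation, washed three times in binding buffer, and bound material analysed by SDS-PAGE; repeated 2–3 times.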

In a further test the test system is CDK2. The experiment in a line: GST pull down, CDK2 in isolation. In kind it is binding, human. The following applies: HEPES pH 7.5; 1 h, 4°C; SDS-PAGE; two experiments; Figure 1C.
Test [1] addresses CDK2-cyclin A (Homo sapiens, UniProt P20248+P24941). Put plainly: GST pull down, CDK2-cyclin A. In kind it is binding. The conditions noted are these: 1 h, 4°C, SDS-PAGE, two experiments; for binding of GST-tagged Skp2 N-terminal fragments to CDK2-cyclin A^1−432: GST pull-down, Figure 4B; for binding of N-terminal deletions to GST:CDK2-cyclin A: GST CDK2-cyclin A^173−432 with Skp1-Skp2 deletions, Figure 1D. The method, boiled down: as §1

In test [2] the target is CDK2-cyclin A (Surface 2, hydrophobic patch). The experiment in a line: Fluorescence polarization displacement of FITC-p27^27−36 from CDK2-cyclin A. The following applies: 25 nM FITC-p27^27−36, CDK2-cyclin A 6.25 μM, HEPES pH 7.5, 30 min, N=4. Format: binding, human.
A further test relates to CDK2-cyclin A^173−432. The experiment in a line: Protein kinase assay, Bora^1−224 phosphorylation by CDK2-cyclin A. In kind it is biochemical, human. The conditions noted are these: 3 nM CDK2-cyclin A, 30°C, 30 min, Figure 7A.
Test [3] relates to CDK2-cyclin A. The conditions noted are these: ref Ji et al., 2006; cited from earlier work.

Data on 8 substances can be found in PMC8419023 (Structure (London, England : 1993), 2021).

No end group written: not given here.

In the case of “GST-Skp2^1−424: GST-tagged full-length Skp2”, in the test with cyclin A, the “pull down of cyclin A in isolation” value is reported as “could also pull down cyclin A in isolation”. The “pull down of CDK2 in isolation” value in the test with CDK2 was “not CDK2 in isolation”. Turning to “Skp2^1−29: GST-tagged Skp2 fragment 1–29 (MHRKHLQEIPDLSSNVATSFTWGWDSSKT; also: GST-tagged (end not given here))”, in the test with CDK2-cyclin A [1], the “binding of GST-tagged Skp2 N-terminal fragments to CDK2-cyclin A^1−432” value is “A major loss of binding to CDK2-cyclin A”. As for “Skp2^1−424: full-length Skp2 in complex with Skp1”, the 50% inhibitory concentration (IC50) was determined as 5.3 µM in test [2] (Figure 3E) and 5.8 µM in test [2] (Figure 4F). In the test with CDK2-cyclin A^173−432 (10 μM Bora^1–224, 0.75 mM ATP [γ−^32P], pH 7.5, phosphoimager), the “concentration for complete inhibition of Bora phosphorylation” value was 10 µM. Moreover, the “inhibition of phosphorylation of RxL containing substrate (in words)” value in the test with CDK2-cyclin A^173−432 (Bora^1–224) is given as “completely inhibit Bora phosphorylation in vitro in a manner dependent on its N-terminus”.

Regarding “Skp2^17−43: GST-tagged Skp2 fragment 17–43 (ATSFTWGWDSSKTSELLSGMGVSALEK; also: GST-tagged (end not given here))”, in the test with CDK2-cyclin A [1], the “binding of GST-tagged Skp2 N-terminal fragments to CDK2-cyclin A^1−432” value is given as “did not affect binding to CDK2-cyclin A”. On the same count and under the same terms, the value for “Skp2^28−43: GST-tagged Skp2 fragment 28–43 (KTSELLSGMGVSALEK; also: GST-tagged (end not given here))” was “did abolish binding”. For the substance “Skp2^Δ1−16: Skp2 with residues 1 to 16 deleted”, the “binding of N-terminal deletions to GST:CDK2-cyclin A” value with CDK2-cyclin A [1] is recorded as “had no effect on CDK2-cyclin A binding”. On the same count and under the same terms, the value for “Skp2^Δ1−28: Skp2 with residues 1 to 28 deleted” was “caused a decrease in CDK2-cyclin A binding”.

On to p21: CDK inhibitor p21, for which, in the test with CDK2-cyclin A [3], the “competition with the N-terminus of Skp2” value is reported as “compete with the N-terminus of Skp2 for binding to CDK2-cyclin A”.
